pEC50, pIC50: −log10 of the molar value. In brackets after ≈: the same amount, converted by molar mass. Activity calls are given as the source filed them. The rule behind the calls is not given here.
Legend:
[1] = test system: Radical scavenging activity; experiment: Antioxidant activity assessed as DPPH radical scavenging activity after 30 mins by spectrophotometric analysis; format: functional
How it was run: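 DPPH radical bleaching followed as loss of absorbance at 517 nm; IC50 derived; mean ± SD, n = 3.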

[2] = test system: Staphylococcus aureus; experiment: Antibacterial activity against Staphylococcus aureus after 24 hrs by agar dilution method; format: functional
[3] = test system: Escherichia coli; experiment: Antibacterial activity against Escherichia coli after 24 hrs by agar dilution method; format: functional
[4] = test system: Pseudomonas aeruginosa; experiment: Antibacterial activity against Pseudomonas aeruginosa after 24 hrs by agar dilution method; format: functional
[5] = test system: Bacillus cereus; experiment: Antibacterial activity against Bacillus cereus after 24 hrs by agar dilution method; format: functional
[6] = Antioxidant activity assessed as hydroxyl radical scavenging activity after 1 hr by spectrophotometric analysis; format: functional
[7] = test system: NIH3T3; experiment: Cytotoxicity against mouse NIH/3T3 cells after 48 hrs by SRB assay; format: cell-based; conditions: NIH3T3, 48 h
[8] = Antioxidant activity assessed as superoxide radical anion scavenging activity by spectrophotometric analysis; format: functional
[9] = test system: Staphylococcus epidermidis; experiment: Antibacterial activity against Staphylococcus albus after 24 hrs by agar dilution method; format: functional
[10] = Antioxidant activity assessed as ferric ion reducing ability at 1 to 50 uM after 20 mins by spectrophotometric analysis; format: functional
[11] = Antioxidant activity assessed as ferric ion reducing ability after 20 mins by spectrophotometric analysis; format: functional

Compound | pEC50 [1] | MBC [2] [µM] | MIC [2] [µM] | MIC [3] [µM] | MIC [4] [µM] | MBC [5] [µM] | MIC [5] [µM] | pEC50 [6] | pIC50 [7] | pEC50 [8] | MBC [9] [µM] | MIC [9] [µM] | MBC [3] [µM] | Activity [10] | Activity [11] | MBC [4] [µM]
COc1ccc2[nH]c(-c3ccc(OC)c(OC)c3)nc2c1 | < 3.70 | 200 (≈ 56.9 µg/mL) | 50 (≈ 14.2 µg/mL) | > 200 | > 200 | 100 (≈ 28.4 µg/mL) | 25 (≈ 7.11 µg/mL) | < 3.70 | < 3.70 | < 3.70 | > 200 | 100 (≈ 28.4 µg/mL) |  |  |  | 
COc1ccc(-c2nc3cc(OC)ccc3[nH]2)cc1 | < 3.70 | 200 (≈ 50.9 µg/mL) | 25 (≈ 6.36 µg/mL) | 6.25 (≈ 1.59 µg/mL) | > 200 | 200 (≈ 50.9 µg/mL) | 50 (≈ 12.7 µg/mL) | < 3.70 | < 3.70 | < 3.70 | > 200 | 100 (≈ 25.4 µg/mL) | 100 (≈ 25.4 µg/mL) |  |  | 
Oc1ccc(-c2nc3cc(O)ccc3[nH]2)cc1 | 4.47 | 1.56 (≈ 0.353 µg/mL) | 1.56 (≈ 0.353 µg/mL) | > 200 | > 200 | 50 (≈ 11.3 µg/mL) | 50 (≈ 11.3 µg/mL) | 3.80 | < 3.70 | < 3.70 |  | > 200 |  | Active | Dose-dependent effect | 
COc1ccc2[nH]c(-c3ccccc3O)nc2c1 | < 3.70 |  | > 200 | 100 (≈ 24 µg/mL) | > 200 | > 200 | 200 (≈ 48.1 µg/mL) | 3.72 | < 3.70 | 4.06 |  | > 200 | > 200 |  |  | 
COc1ccc(OC)c(-c2nc3cc(OC)ccc3[nH]2)c1 | < 3.70 | 50 (≈ 14.2 µg/mL) | 6.25 (≈ 1.78 µg/mL) | > 200 | > 200 | 200 (≈ 56.9 µg/mL) | 100 (≈ 28.4 µg/mL) | < 3.70 | < 3.70 | < 3.70 |  | > 200 |  |  |  | 
COc1ccc(-c2nc3ccccc3[nH]2)cc1 | < 3.70 | 1.56 (≈ 0.35 µg/mL) | 1.56 (≈ 0.35 µg/mL) | 12.5 (≈ 2.8 µg/mL) | > 200 | 100 (≈ 22.4 µg/mL) | 50 (≈ 11.2 µg/mL) | < 3.70 | < 3.70 | < 3.70 | 100 (≈ 22.4 µg/mL) | 100 (≈ 22.4 µg/mL) | 50 (≈ 11.2 µg/mL) |  |  | 
COc1ccc2[nH]c(-c3ccc(O)c(OC)c3)nc2c1 | 4.24 | 200 (≈ 54.1 µg/mL) | 100 (≈ 27 µg/mL) | > 200 | > 200 | 200 (≈ 54.1 µg/mL) | 50 (≈ 13.5 µg/mL) | < 3.70 | < 3.70 | < 3.70 |  | > 200 |  |  |  | 
Oc1ccc2[nH]c(-c3ccccc3)nc2c1 | 4.38 | 1.56 (≈ 0.328 µg/mL) | 1.56 (≈ 0.328 µg/mL) | 100 (≈ 21 µg/mL) | > 200 | 100 (≈ 21 µg/mL) | 50 (≈ 10.5 µg/mL) | < 3.70 | < 3.70 | < 3.70 |  | > 200 | > 200 | Active | Dose-dependent effect | 
CC(C)(C)c1cc(O)ccc1O [E319] | 4.44 |  |  |  |  |  |  | 4.19 |  | < 3.70 |  |  |  |  | Dose-dependent effect | 
Oc1ccccc1-c1nc2ccccc2[nH]1 | < 3.70 |  | > 200 | 25 (≈ 5.26 µg/mL) | > 200 |  | > 200 | < 3.70 | < 3.70 | 3.91 |  | > 200 | 100 (≈ 21 µg/mL) |  |  | 
COc1ccc2[nH]c(-c3ccc(O)cc3O)nc2c1 | 3.89 | 100 (≈ 25.6 µg/mL) | 50 (≈ 12.8 µg/mL) | 6.25 (≈ 1.6 µg/mL) | > 200 | 100 (≈ 25.6 µg/mL) | 50 (≈ 12.8 µg/mL) | < 3.70 | < 3.70 | 3.72 | 200 (≈ 51.3 µg/mL) | 100 (≈ 25.6 µg/mL) | 100 (≈ 25.6 µg/mL) |  |  | 
O=C(O)c1cn(C2CC2)c2cc(N3CCNCC3)c(F)cc2c1=O [CIPROFLOXACIN] |  | 0.39 (≈ 0.129 µg/mL) | 0.39 (≈ 0.129 µg/mL) | 0.39 (≈ 0.129 µg/mL) | 0.78 (≈ 0.258 µg/mL) | 0.39 (≈ 0.129 µg/mL) | 0.39 (≈ 0.129 µg/mL) |  | < 3.70 |  | 0.39 (≈ 0.129 µg/mL) | 0.39 (≈ 0.129 µg/mL) | 0.39 (≈ 0.129 µg/mL) |  |  | 0.78 (≈ 0.258 µg/mL)
COc1cc(OC)cc(-c2nc3cc(OC)ccc3[nH]2)c1 | < 3.70 |  | > 200 | > 200 | > 200 |  | > 200 | < 3.70 | < 3.70 | < 3.70 |  | > 200 |  |  |  | 
Oc1cccc(-c2nc3ccccc3[nH]2)c1 | < 3.70 | 0.78 (≈ 0.164 µg/mL) | 0.39 (≈ 0.082 µg/mL) | 12.5 (≈ 2.63 µg/mL) | > 200 | 200 (≈ 42 µg/mL) | 50 (≈ 10.5 µg/mL) | < 3.70 | < 3.70 | < 3.70 |  | > 200 | 100 (≈ 21 µg/mL) |  |  | 
Oc1ccc(-c2nc3ccccc3[nH]2)cc1 | < 3.70 | 50 (≈ 10.5 µg/mL) | 12.5 (≈ 2.63 µg/mL) | 25 (≈ 5.26 µg/mL) | > 200 |  | > 200 | < 3.70 | < 3.70 | < 3.70 |  | > 200 | 100 (≈ 21 µg/mL) |  |  | 
COc1ccc2[nH]c(-c3cccc(O)c3)nc2c1 | < 3.70 | 200 (≈ 48.1 µg/mL) | 100 (≈ 24 µg/mL) | 12.5 (≈ 3 µg/mL) | > 200 | 200 (≈ 48.1 µg/mL) | 25 (≈ 6.01 µg/mL) | < 3.70 | < 3.70 | < 3.70 |  | > 200 | 100 (≈ 24 µg/mL) |  |  | 
COc1ccc(-c2nc3cc(OC)ccc3[nH]2)c(OC)c1 | < 3.70 | 50 (≈ 14.2 µg/mL) | 6.25 (≈ 1.78 µg/mL) | > 200 | > 200 |  | > 200 | < 3.70 | < 3.70 | < 3.70 | 200 (≈ 56.9 µg/mL) | 100 (≈ 28.4 µg/mL) |  |  |  | 
COc1ccc2[nH]c(-c3ccc(O)cc3)nc2c1 | < 3.70 | 200 (≈ 48.1 µg/mL) | 100 (≈ 24 µg/mL) | 12.5 (≈ 3 µg/mL) | > 200 | 200 (≈ 48.1 µg/mL) | 50 (≈ 12 µg/mL) | < 3.70 | < 3.70 | < 3.70 |  | > 200 | 100 (≈ 24 µg/mL) |  |  | 
c1ccc(-c2nc3ccccc3[nH]2)cc1 | < 3.70 | > 200 | 100 (≈ 19.4 µg/mL) | 6.25 (≈ 1.21 µg/mL) | > 200 |  | > 200 | < 3.70 | < 3.70 | < 3.70 |  | > 200 | 100 (≈ 19.4 µg/mL) |  |  | 
COc1ccc2[nH]c(-c3ccccc3)nc2c1 | < 3.70 |  | > 200 | 25 (≈ 5.61 µg/mL) | > 200 | 200 (≈ 44.9 µg/mL) | 50 (≈ 11.2 µg/mL) | < 3.70 | < 3.70 | < 3.70 |  | > 200 | 100 (≈ 22.4 µg/mL) |  |  | 

Source: ChEMBL document CHEMBL2396641, “Synthesis, antioxidant, and antimicrobial evaluation of some 2-arylbenzimidazole derivatives” (Bioorg Med Chem Lett, 2013)
